# Experimental data from ChEMBL document CHEMBL4715736, “Identification of anticancer agents based on the thieno[2,3-b]pyridine and 1H-pyrazole molecular scaffolds” (2016).
# Columns and labels:
# Assay type in all cases: functional
# A549 = test: Growth inhibition of human A549/ATCC cells assessed as cell growth at 0.01 uM incubated for 48 hrs by sulforhodamine B assay relative to control; details: read-out: Activity
# Method in brief: (§1)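 NCI Developmental Therapeutics Program NCI60 panel. Compounds that were active in the 10 µM one-dose screen went on to dose–response testing. Growth at each concentration is expressed relative to untreated control (100%). GI50 (concentration giving 50% of maximal inhibition of proliferation) and TGI (concentration giving total growth inhibition) were derived from the curves.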
# HOP-62 = test: Growth inhibition of human HOP-62 cells assessed as cell growth at 0.01 uM incubated for 48 hrs by sulforhodamine B assay relative to control; details: read-out: Activity
# COLO 205 = test: Growth inhibition of human COLO 205 cells assessed as cell growth at 0.01 uM incubated for 48 hrs by sulforhodamine B assay relative to control; details: read-out: Activity; method in brief: as §1
# SW-620 [1] = test: Growth inhibition of human SW-620 cells assessed as cell growth at 0.01 uM incubated for 48 hrs by sulforhodamine B assay relative to control; details: read-out: Activity
# U-251 [2] = test: Growth inhibition of human U-251 cells assessed as cell growth at 0.01 uM incubated for 48 hrs by sulforhodamine B assay relative to control; details: read-out: Activity
# LOX IMVI = test: Growth inhibition of human LOX IMVI cells assessed as cell growth at 0.01 uM incubated for 48 hrs by sulforhodamine B assay relative to control; details: read-out: Activity
# NCI/ADR-RES [3] = test: Growth inhibition of human NCI/ADR-RES cells assessed as cell growth at 0.01 uM incubated for 48 hrs by sulforhodamine B assay relative to control; details: read-out: Activity
# SK-OV-3 = test: Growth inhibition of human SK-OV-3 cells assessed as cell growth at 0.01 uM incubated for 48 hrs by sulforhodamine B assay relative to control; details: read-out: Activity
# DU-145 = test: Growth inhibition of human DU-145 cells assessed as cell growth at 0.01 uM incubated for 48 hrs by sulforhodamine B assay relative to control; details: read-out: Activity; method in brief: as §1
# BT-549 = test: Growth inhibition of human BT-549 cells assessed as cell growth at 0.01 uM incubated for 48 hrs by sulforhodamine B assay relative to control; details: read-out: Activity
# RPMI-8226 = test: Growth inhibition of human RPMI-8226 cells assessed as cell growth at 0.1 uM incubated for 48 hrs by sulforhodamine B assay relative to control; details: read-out: Activity
# SW-620 [4] = test: Growth inhibition of human SW-620 cells assessed as cell growth at 0.1 uM incubated for 48 hrs by sulforhodamine B assay relative to control; details: read-out: Activity
# 786-0 = test: Growth inhibition of human 786-0 cells assessed as cell growth at 0.1 uM incubated for 48 hrs by sulforhodamine B assay relative to control; details: read-out: Activity; method in brief: as §1
# TK-10 [5] = test: Growth inhibition of human TK-10 cells assessed as cell growth at 0.1 uM incubated for 48 hrs by sulforhodamine B assay relative to control; details: read-out: Activity
# K562 = test: Growth inhibition of human K562 cells assessed as cell growth at 1 uM incubated for 48 hrs by sulforhodamine B assay relative to control; details: read-out: Activity
# NCI-H322M = test: Growth inhibition of human NCI-H322M cells assessed as cell growth at 1 uM incubated for 48 hrs by sulforhodamine B assay relative to control; details: read-out: Activity
# NCI-H460 = test: Growth inhibition of human NCI-H460 cells assessed as cell growth at 1 uM incubated for 48 hrs by sulforhodamine B assay relative to control; details: read-out: Activity
# NCI/ADR-RES [6] = test: Growth inhibition of human NCI/ADR-RES cells assessed as cell growth at 1 uM incubated for 48 hrs by sulforhodamine B assay relative to control; details: read-out: Activity
# TK-10 [7] = test: Growth inhibition of human TK-10 cells assessed as cell growth at 1 uM incubated for 48 hrs by sulforhodamine B assay relative to control; details: read-out: Activity
# NCI-H226 [8] = test: Growth inhibition of human NCI-H226 cells assessed as cell growth at 100 uM incubated for 48 hrs by sulforhodamine B assay relative to control; details: read-out: Activity
# SF-295 = test: Growth inhibition of human SF-295 cells assessed as cell growth at 100 uM incubated for 48 hrs by sulforhodamine B assay relative to control; details: read-out: Activity
# MDA-MB-435 = test: Growth inhibition of human MDA-MB-435 cells assessed as cell growth at 100 uM incubated for 48 hrs by sulforhodamine B assay relative to control; details: read-out: Activity
# SK-MEL-2 = test: Growth inhibition of human SK-MEL-2 cells assessed as cell growth at 100 uM incubated for 48 hrs by sulforhodamine B assay relative to control; details: read-out: Activity
# IGROV-1 = test: Growth inhibition of human IGROV-1 cells assessed as cell growth at 100 uM incubated for 48 hrs by sulforhodamine B assay relative to control; details: read-out: Activity
# NCI/ADR-RES [9] = test: Growth inhibition of human NCI/ADR-RES cells assessed as cell growth at 100 uM incubated for 48 hrs by sulforhodamine B assay relative to control; details: read-out: Activity
# SN12C = test: Growth inhibition of human SN12C cells assessed as cell growth at 100 uM incubated for 48 hrs by sulforhodamine B assay relative to control; details: read-out: Activity
# NCI-H226 [10] = test: Growth inhibition of human NCI-H226 cells incubated for 48 hrs by sulforhodamine B assay
# Method in brief: (§2)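 NCI60 panel at the NCI Developmental Therapeutics Program. Only compounds active in the 10 µM screen went to dose-response testing. GI50, the concentration giving 50% of maximal inhibition of proliferation, and TGI, the concentration giving total growth inhibition, were derived from the dose-response curves.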
# SF-539 = test: Growth inhibition of human SF-539 cells incubated for 48 hrs by sulforhodamine B assay
# Method in brief: (§3)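 NCI DTP 60-line human tumour panel. Dose-response curves were run only for ligands active in the initial 10 µM screen. GI50 (concentration giving 50% of maximal inhibition of proliferation) and TGI (concentration giving total growth inhibition) were derived from these curves.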
# SNB-75 = test: Growth inhibition of human SNB-75 cells incubated for 48 hrs by sulforhodamine B assay; method in brief: as §3
# U-251 [11] = test: Growth inhibition of human U-251 cells incubated for 48 hrs by sulforhodamine B assay; method in brief: as §3
# SK-MEL-28 = test: Growth inhibition of human SK-MEL-28 cells incubated for 48 hrs by sulforhodamine B assay; method in brief: as §3
# UO-31 = test: Growth inhibition of human UO-31 cells incubated for 48 hrs by sulforhodamine B assay; method in brief: as §3
# MDA-MB-231 = test: Growth inhibition of human MDA-MB-231 cells incubated for 48 hrs by sulforhodamine B assay; method in brief: as §2
# Hs-578T = test: Growth inhibition of human Hs-578T cells incubated for 48 hrs by sulforhodamine B assay; method in brief: as §2
# [12] = read-out: LC50 (the source's name)
smiles,measurement,setting,value
Cc1cc(C)c(NC(=O)c2sc3nc4c(cc3c2N)CN(Cc2ccccc2)CC4)c(C)c1,growth at 0.01 µM,A549,96%
same,growth at 0.01 µM,HOP-62,83%
same,growth at 0.01 µM,COLO 205,94%
same,growth at 0.01 µM,SW-620 [1],95%
same,growth at 0.01 µM,U-251 [2],99%
same,growth at 0.01 µM,LOX IMVI,99%
same,growth at 0.01 µM,NCI/ADR-RES [3],104%
same,growth at 0.01 µM,SK-OV-3,92%
same,growth at 0.01 µM,DU-145,104%
same,growth at 0.01 µM,BT-549,87%
same,growth at 0.1 µM,RPMI-8226,100%
same,growth at 0.1 µM,SW-620 [4],98%
same,growth at 0.1 µM,786-0,92%
same,growth at 0.1 µM,TK-10 [5],104%
same,growth at 1 µM,K562,47%
same,growth at 1 µM,NCI-H322M,102%
same,growth at 1 µM,NCI-H460,96%
same,growth at 1 µM,NCI/ADR-RES [6],69%
same,growth at 1 µM,TK-10 [7],95%
same,growth at 100 µM,NCI-H226 [8],20%
same,growth at 100 µM,SF-295,-2%
same,growth at 100 µM,MDA-MB-435,-58%
same,growth at 100 µM,SK-MEL-2,6%
same,growth at 100 µM,IGROV-1,5%
same,growth at 100 µM,NCI/ADR-RES [9],-11%
same,growth at 100 µM,SN12C,12%
same,GI50,NCI-H226 [10],4.69 µM
same,TGI,NCI-H226 [10],> 100 µM
same,CC50,NCI-H226 [10]; [12],> 100 µM
same,GI50,SF-539,2.44 µM
same,TGI,SF-539,7.79 µM
same,CC50,SF-539; [12],> 100 µM
same,GI50,SNB-75,2.35 µM
same,LC50,SNB-75,> 100 µM
same,TGI,SNB-75,11 µM
same,GI50,U-251 [11],4.35 µM
same,LC50 (concentration killing 50% of cells),U-251 [11],> 100 µM
same,TGI,U-251 [11],24.2 µM
same,GI50,SK-MEL-28,6.97 µM
same,LC50,SK-MEL-28,> 100 µM
same,TGI,SK-MEL-28,40.4 µM
same,GI50,UO-31,4.78 µM
same,TGI,UO-31,93.9 µM
same,CC50,UO-31; [12],> 100 µM
same,GI50,MDA-MB-231,5.75 µM
same,TGI,MDA-MB-231,58.9 µM
same,CC50,MDA-MB-231; [12],> 100 µM
same,GI50,Hs-578T,2.66 µM
same,TGI,Hs-578T,65.9 µM
same,CC50,Hs-578T; [12],> 100 µM
